Compound activity as filed in PubChem.
Hits are enriched below; roughly 5.7% of the tested compounds scored in any of these assays.
CSC inhib: blocks cancer stem cells. inhibition, % at 7.5 µM. hit rate 1.1% among 300,000. cancer stem cell-like cells viability, luminescence; in the data active = inhibition above about 75%; inconclusive = no clear call, values can overlap the other calls; tested in HMLE shEcad cells
SKKanGAS inh: blocks kanamycin growth of S. pyogenes SKKanGAS strain | BacTiter-Glo, 6 h | inhibition, % at 7.5 µM | hit rate 1.3% among 300,000 | AID 1662;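 active = mean replicate score, as percent of positive control median, at least 50; inconclusive = mean below 50 but one replicate at or above 50; inactive = mean and every replicate below 50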;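 note: strain carries kanamycin resistance gene driven by streptokinase promoter and grows in 40 µg/ml kanamycin; loss of luminescence reflects streptokinase promoter inhibition or plain growth inhibition; 0% = median of DMSO wells and 100% = positive control at its reference dose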
Calb FLC: affects C. albicans growth with fluconazole; C. albicans CaCi-2 (fluconazole-resistant clinical isolate) + fluconazole, Alamar Blue growth, 48 h; growth inhibition, % (test concentration not listed); AID 1979; hit rate 0.57% among 300,000;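 active = growth inhibition above about 58% in most replicates, limit read from the data, passing the limit was not always enough; inconclusive = exactly half the replicates above a set limit; inactive = most replicates below a set limit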;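 note: all wells also contain fluconazole at 8 µg/ml as a sub-toxic cotreatment; 0% = median of DMSO wells and 100% = median of geldanamycin control wells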
Mdm2-MdmX inh: disrupts the human Mdm2-MdmX interaction; O15151+Q00987; inhibition, % at 8 µM; SaOS-2 split-luciferase Mdm2/MdmX complementation, luminescence; hit rate 3% among 330,000; AID 485346;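 active = inhibition of at least 50% at 8 µM in the primary screen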
Target sequence (O15151 whole entry, looked up): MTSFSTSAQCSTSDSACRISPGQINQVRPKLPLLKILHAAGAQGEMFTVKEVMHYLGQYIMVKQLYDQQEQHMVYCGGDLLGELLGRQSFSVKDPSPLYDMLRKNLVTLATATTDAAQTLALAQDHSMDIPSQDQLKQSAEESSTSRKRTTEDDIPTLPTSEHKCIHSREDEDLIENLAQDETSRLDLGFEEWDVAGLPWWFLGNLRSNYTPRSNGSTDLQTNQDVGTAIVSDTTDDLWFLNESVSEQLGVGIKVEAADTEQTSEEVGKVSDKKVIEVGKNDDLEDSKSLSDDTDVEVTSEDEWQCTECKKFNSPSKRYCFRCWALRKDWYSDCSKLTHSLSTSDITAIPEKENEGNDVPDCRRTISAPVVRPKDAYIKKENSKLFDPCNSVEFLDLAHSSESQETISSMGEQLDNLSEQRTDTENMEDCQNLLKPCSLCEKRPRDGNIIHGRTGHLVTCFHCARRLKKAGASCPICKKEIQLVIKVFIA
Target sequence (Q00987 whole entry, looked up): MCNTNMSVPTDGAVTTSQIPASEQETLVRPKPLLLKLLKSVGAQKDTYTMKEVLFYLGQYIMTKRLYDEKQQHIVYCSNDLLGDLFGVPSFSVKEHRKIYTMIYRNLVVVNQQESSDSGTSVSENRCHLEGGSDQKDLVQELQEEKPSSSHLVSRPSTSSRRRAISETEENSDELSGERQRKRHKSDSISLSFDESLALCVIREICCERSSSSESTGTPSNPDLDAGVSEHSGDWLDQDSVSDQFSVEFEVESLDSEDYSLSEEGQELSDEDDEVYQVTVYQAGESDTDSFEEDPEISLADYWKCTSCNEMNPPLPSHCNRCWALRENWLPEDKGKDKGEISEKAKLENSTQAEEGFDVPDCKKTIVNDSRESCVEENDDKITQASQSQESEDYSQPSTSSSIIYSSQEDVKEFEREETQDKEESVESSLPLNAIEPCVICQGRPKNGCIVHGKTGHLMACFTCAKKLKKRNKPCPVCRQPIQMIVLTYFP
T cruzi inh: blocks replication of Trypanosoma cruzi | hit rate 1.4% among 300,000 | T. cruzi beta-gal in NIH3T3, luminescence, 90 h | inhibition, % (test concentration not listed);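 active = mean inhibition across valid replicates above about 55%, limit read from the data; inconclusive = mean below that limit but half or more replicates reach it; inactive = mean below it, under half of replicates reach it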;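 note: signal also drops with host cell toxicity which is not excluded here; 0% = plate median of DMSO wells and 100% = zero luminescence signal; higher percent means less beta-gal luminescence so fewer parasites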
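System: NIH/3T3 fibroblasts plus reporter T. cruzi. Medium: DMEM plus 2% FBS. Probe or stimulus: 5000 reporter trypomastigotes per well. Compound: single 50 nL compound addition per well in DMSO. Incubation: co-culture of at least 90 h after 3 h attachment. Detection: GalScreen β-gal luminescence, detergent lysis, 60 min. Evaluation: parasite load inhibition, %.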
Beta cell apopt: beta cell apoptosis inhibition. hit rate 0.8% among 300,000. INS-1E cytokine-induced death, ATP luminescence, 48 h; percent of positive-control rescue, neutral wells zero. protection from apoptosis, % (no concentration beside the values);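 active = Every replicate reaches about 75%, or at least half do and their mean reaches it too, limit read from the data; inconclusive = At least half of replicates reach the limit but their mean does not; inactive = Under half of replicates reach the limit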;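 note: 0% = cytokine-treated negative control wells and 100% = positive control rescue; higher means more ATP so stronger rescue from cytokine killing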
Mdm2-MdmX conf: confirmation of human Mdm2/MdmX interaction inhibitors; shares compounds with Mdm2-MdmX inh; Mdm2-MdmX binding, luminescent assay; inhibition, % at 8 µM; hit rate 55% among 10,000; in the data active = inhibition above about 40%
FLuc counter: inhibits full-length luciferase, flagging false Mdm2/MdmX hits; AID 504607; SaOS-2 full-length luciferase counterscreen, luminescence; hit rate 77% among 6,200; inhibition, % at 8 µM; shares compounds with Mdm2-MdmX inh;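 active = mean inhibition at 8 µM reaching about 37%, which flags the compound as non-specific, limit read from the data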;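 note: p53-null SaOS-2 cells with luciferase driven by a doxycycline-inducible promoter; compound on cells about two nights before reading with doxycycline added after day one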
Numbers without * were called inactive; ? = inconclusive; / = not tested or not shown; + = active, no number.

SMILES | CSC inhib | SKKanGAS inh | Calb FLC | Mdm2-MdmX inh | T cruzi inh | Beta cell apopt | Mdm2-MdmX conf | FLuc counter
FC(F)Oc1ccc(C2=Nn3c(nnc3-c3ccccc3Cl)SC2)cc1OCC1CC1 | / | / | / | -7.9 | / | 9.4 | / | /
COc1ccc(-n2c(C)c(C(C)=O)c3cc(O)ccc32)cc1 | / | 14.3 | 4.5 | 93.3* | -22.0 | / | 83.0* | 53.7*
Cc1cc(C(C)(C)C)cc(C)c1S(=O)(=O)N1CCN(C(=O)c2cc([N+](=O)[O-])c[nH]c2=O)CC1 | -16.4 | 21.5 | 2.5 | 13.1 | 31.6 | 1.2 | / | /
COc1ccc2c(c1)c(C(O)CN1CCN(Cc3ccc4c(c3)OCO4)CC1)c(C)n2C (stereo not drawn) | 2.5 | -1.0 | -0.9 | 10.5 | 29.6 | 0.2 | / | /
COc1ccccc1N/C=C1/Sc2cc(Cl)ccc2NC1=O | 3.6 | -5.6 | -4.2 | 26.0 | 9.9 | 0.9 | / | /
CCOc1ccc(OCC(=O)Nc2ccccc2N2CCCC2)cc1 | -6.6 | 17.5 | 3.5 | 50.7* | 16.6 | -3.8 | 71.7* | 60.3*
CCCNC(=O)c1ccc2c(=O)c(O)c(-c3cccc(Br)c3)[nH]c2c1 | 125.0* | -0.3 | 113.5* | 53.4* | 21.2 | 97.9* | 70.1* | 31.4
CCC(=O)NN1CCc2cc3ccc(C)cc3nc21 | -8.1 | -1.3 | 0.2 | 19.7 | -12.4 | -6.2 | / | /
CSCCC(NC(=O)c1ccco1)C(=O)N1CCCC(C(F)(F)F)C1 (stereo not drawn) | -4.8 | / | / | -13.1 | / | -8.1 | / | /
S=C(NCc1ccncc1)Nc1ccc(Cl)c(Cl)c1 | 11.6 | 5.1 | -1.9 | -4.9 | -31.4 | -8.6 | / | /
CC(=O)OC[C@]12CC[C@H]3[C@@](C)(CC[C@H]4C(C)(C)CCC[C@]34C)[C@@H]1C[C@H](C1=CC(=O)O[C@@H]1OC(C)=O)O2 | 132.1* | / | / | 63.4* | / | 2.0 | -11.6 | /
O=C(c1cc(Br)c(Br)s1)N1CCN(c2ccccn2)CC1 | -7.2 | -10.2 | ? | -25.8 | 19.9 | -2.4 | / | /
CCOC(=O)c1ccc(Nc2ncnc3ccc(C)cc23)cc1 | -4.0 | 4.2 | 3.4 | 37.9 | 20.6 | 9.7 | / | /
COc1cc(/C=N/N=C2/NC(=O)C(CC(=O)O)S2)ccc1OCc1ccc(Cl)cc1 (stereo not drawn) | -1.0 | 14.4 | -7.0 | -150.7 | -2.8 | -9.9 | / | /
O=C(CNC1CCCCCC1)Nc1ccccc1N1CCOCC1 | 5.7 | 4.7 | -17.2 | 19.0 | 2.7 | 1.7 | / | /
CCOc1ccccc1NC(=O)C(Sc1nnnn1C)c1ccccc1 (stereo not drawn) | -3.7 | 6.1 | 0.2 | 9.3 | 2.2 | -8.8 | / | /
O=c1c2ccccc2nc(N/N=C/c2c(O)ccc3ccccc23)n1O | 111.6* | 29.3 | 106.1* | 71.2* | -10.2 | 98.1* | 68.4* | 35.9
CCc1c(C#N)c(SCCC(=O)Nc2cccc(OC)c2)nc2c1C(=O)CC(C)(C)C2 | 25.0 | 15.7 | 14.5 | 30.6 | 27.5 | -6.9 | / | /
CCOc1ccc(-n2c(SCC(=O)Nc3nccs3)nc3c(c2=O)SCC3)cc1 | 12.5 | 1.9 | -5.4 | 58.9* | -20.3 | 17.3 | 16.7 | /
COCCCNc1nc(N)c([N+](=O)[O-])c(Nc2cc(OC)ccc2OC)n1 | -4.5 | 26.0 | -5.1 | 69.8* | 4.3 | -7.7 | 26.9 | /
c1ccc(-c2nnc(-c3ccncc3)nc2-c2ccccc2)cc1 | / | -2.6 | 57.0 | 12.5 | 42.1 | -17.5 | / | /
COc1ccc(-c2nc(N/N=C(\C)c3ccc(O)cc3)c3ccccc3n2)cc1 | 65.7 | 43.3 | 6.3 | 85.6* | -13.4 | 50.0 | -22.0 | /
Cc1cc(/C=N/n2cnnc2)c(C)n1-c1ccc(OCc2ccc(Cl)cc2)cc1 | 45.7 | 62.0* | 5.4 | 61.4* | 13.1 | 121.9* | 61.7* | 91.7*
N#Cc1ccc(C(=O)Nc2cccc3ccccc23)c(F)c1 | -1.2 | 1.5 | -3.8 | 6.5 | -2.7 | 0.7 | / | /
Cc1ccc(-c2cc(-c3ccccc3)c3c(N)c(S(C)(=O)=O)sc3n2)cc1 | / | 9.5 | -14.3 | -5.1 | 38.2 | 2.3 | / | /
SMILES | CSC inhib | SKKanGAS inh | Calb FLC | Mdm2-MdmX inh | T cruzi inh | Beta cell apopt | Mdm2-MdmX conf | FLuc counter
N/C(=N\c1nc2ccccc2o1)NC(=O)c1ccccc1 | 16.4 | 4.1 | -6.0 | -54.7 | 14.8 | -4.2 | / | /
COc1ccc(OC)c(S(=O)(=O)Nc2c(C)cccc2C)c1 | -10.6 | 1.2 | 1.6 | 1.0 | -3.9 | 5.3 | / | /
Cc1nc(Sc2ccc(Br)cc2)c(C#N)c(C)c1[N+](=O)[O-] | 83.5* | -19.7 | -7.4 | 52.9* | 42.3 | 0.5 | 31.6 | /
N#CCCn1cc(/C=C2\NC(=S)N(c3ccccc3)C2=O)c(-c2ccc(-c3ccccc3)cc2)n1 | -2.2 | 8.8 | -8.6 | 63.3* | 28.7 | 6.2 | 18.6 | /
CCCCN(CC)CCCNC(=O)c1cc2c(=O)n(C)c3ccccc3c2n1C | 2.9 | 1.7 | -0.5 | 69.0* | 18.9 | 9.2 | 22.6 | /
CCCOc1ccc(N2C(=O)CC(N(Cc3ccc(OC)cc3)C(=S)Nc3ccccc3)C2=O)cc1 (stereo not drawn) | 19.1 | 17.7 | -4.8 | 35.2 | 26.9 | -9.0 | / | /
CC1=NOC(=O)/C1=C\c1ccc(-c2cc(Cl)ccc2Cl)o1 | 87.0* | 8.3 | -8.7 | 100.5* | -36.0 | 100.7* | 15.8 | /
Cc1ccc(-c2csc(NC(=O)C[n+]3cc(-c4ccc(C)cc4)n4c3CCC4)n2)cc1 | 9.3 | 7.1 | 24.3 | 55.8* | -11.7 | 11.0 | 12.2 | /
Cc1cccc([C@@H]2[C@@H]3C(=O)N(Cc4ccccc4)C(=O)[C@@H]3[C@]3(C)C(=O)N(c4ccc(C(F)(F)F)cc4)C(=O)N23)c1 | 8.2 | 4.3 | 28.0 | 83.8* | 17.1 | 8.7 | 74.5* | 33.2
Cc1ccc(-n2c(N)c(C(=O)Nc3c(C)n(C)n(-c4ccccc4)c3=O)c3nc4ccccc4nc32)cc1C | 3.7 | 16.3 | -2.6 | 50.8* | 8.1 | 42.0 | 27.6 | /
CCCCCNC1=CC(=O)CC(c2ccccc2)C1 (stereo not drawn) | 13.2 | -2.7 | -12.1 | 28.6 | 4.8 | 3.2 | / | /
Cc1nc(C(=O)Nc2ccc(Cl)cc2)sc1C1(C)CC(c2cccc([N+](=O)[O-])c2)=NO1 (stereo not drawn) | 5.2 | 19.2 | -8.3 | 60.7* | 66.0* | 14.5 | 36.0 | 47.0*
COC(=O)c1c(O)c2c([nH]c1=O)CCCC2 | -8.7 | -4.4 | -0.5 | 11.9 | -6.2 | -1.9 | / | /
O=C(Nc1ccc(CN2CCS(=O)(=O)CC2)cc1)c1ccc(C(F)(F)F)cc1 | -1.9 | 1.5 | 0.6 | 50.6* | -5.2 | -4.9 | 7.8 | /
CCC1CCc2c(sc3nc(SCC(=O)NCc4ccco4)n(-c4ccccc4)c(=O)c23)C1 (stereo not drawn) | -41.5 | 1.1 | 2.5 | 55.5* | 27.0 | 10.2 | 10.7 | /
O=C(Nc1ccc(Cl)c([N+](=O)[O-])c1)C(Sc1ccccc1)c1ccccc1 (stereo not drawn) | -4.8 | 23.5 | -5.0 | 88.2* | 64.3* | 13.8 | 82.2* | 24.1
